Assay results as given in ChEMBL document CHEMBL3352113, “Cytoprotective pyridinol antioxidants as potential therapeutic agents for neurodegenerative and mitochondrial diseases” (Bioorg Med Chem, 2014).
Calls of active or inactive are those of the source. The rule behind the calls is not given here.

Assays:
Lymphocyte [1] = experiment: Inhibition of oxidative stress-induced mitochondrial membrane depolarization in diethyl maleate-treated human lymphocytes obtained from FRDA patient assessed as cells with intact mitochondrial membrane potential at 500 nM pretreated for 16 hrs using TMRM by FACS analysis (reference value: 95%); assay type: functional; design: scale not given: the % may be the effect or the level left
Bos taurus [2] = species on record: Bos taurus; experiment: Inhibition of bovine heart mitochondrial NADH oxidase complex I/III/IV assessed as remaining activity at 10 uM by spectrophotometry relative to untreated control
Lymphocyte [3] = experiment: Inhibition of oxidative stress-induced mitochondrial membrane depolarization in diethyl maleate-treated human lymphocytes obtained from FRDA patient assessed as cells with intact mitochondrial membrane potential pretreated for 16 hrs using TMRM by FACS analysis; assay type: functional, cell-based
Lymphocyte [4] = experiment: Cytoprotective activity in human lymphocytes obtained from Leigh's syndrome patient assessed as viable cells at 0.1 uM after 16 hrs by trypan blue exclusion assay; assay type: functional; details: read-out: Activity
Outline: (§1)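 Lymphocytes from FRDA or Leigh's syndrome patients, grown in RPMI-1640 with 15% fetal calf serum and 2 mM glutamine, kept in log phase. Test agents at 0.1, 0.5 and 2.5 µM; diethyl maleate (DEM) added to deplete glutathione and induce oxidative stress. Viability expressed relative to untreated cells (100%). Values are mean ± SD/SEM as tabulated.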

Lymphocyte [5] = experiment: Cytoprotective activity in human lymphocytes obtained from FRDA patient assessed as viable cells at 0.1 uM after 16 hrs by trypan blue exclusion assay; assay type: functional; details: read-out: Activity; outline: as §1
[6] = Drug metabolism in bovine liver microsomes at 25 uM after 30 mins by reverse phase HPLC analysis; assay type: ADME, Bos taurus; details: cattle, read-out: Drug metabolism
Outline: (§2)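 Compounds incubated 30 min with activated bovine liver microsomes. Remaining parent compound quantified by reversed-phase HPLC and expressed as % recovered; mean ± SD.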

Lymphocyte [7] = experiment: Cytoprotective activity in human lymphocytes obtained from Leigh's syndrome patient assessed as viable cells after 16 hrs by trypan blue exclusion assay; assay type: functional, cell-based; outline: as §1
Lymphocyte [8] = experiment: Inhibition of ROS generation in diethyl maleate-treated human lymphocytes obtained from FRDA patient compound pretreated for 16 hrs using DCFH-DA by FACS analysis; assay type: functional, cell-based
Outline: (§3)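 FRDA lymphocytes pretreated with compounds at 100, 250 and 500 nM for 16 h, then given DEM for 80 min to raise ROS. Stained with DCFH-DA for 15 min, then DCF fluorescence read by flow cytometry. Reported as % ROS scavenging; mean ± SEM of three experiments run in duplicate.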

Lymphocyte [9] = experiment: Inhibition of lipid peroxidation in diethyl maleate-treated human lymphocytes obtained from FRDA patient at 100 to 250 nM after 16 hrs using C11-BODIPY581/591 by FACS analysis; assay type: functional, cell-based
Outline: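 FRDA lymphocytes depleted of glutathione with DEM, probed with C11-BODIPY581/591. Green (oxidized) fluorescence read by flow cytometry at 490/510 nm. Median mean fluorescence taken relative to untreated control and converted to % lipid peroxidation scavenging; mean ± SEM, n = 3.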

Lymphocyte [10] = experiment: Inhibition of oxidative stress-induced mitochondrial membrane depolarization in diethyl maleate-treated human lymphocytes obtained from FRDA patient assessed as cells with intact mitochondrial membrane potential at 100 nM pretreated for 16 hrs using TMRM by FACS analysis (reference value: 95%); assay type: functional; design: scale not given: the % may be the effect or the level left
Lymphocyte [11] = experiment: Increase in ATP production in CoQ10-deficient lymphocytes (unknown origin) assessed as cellular ATP level at 5 uM after 48 hrs using luciferin-luciferase reaction by bioluminescence assay relative to control; assay type: functional
Outline: (§4)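 CoQ10-deficient lymphocyte line GM17932 grown in glucose-free RPMI 1640 with 25 mM galactose, 2 mM glutamine and 10% dialyzed FBS, forcing oxidative phosphorylation. Incubated with compounds at 5, 10 or 25 µM for 48 h. Total intracellular ATP measured by luciferin–luciferase reaction, expressed as % of untreated control.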

Bos taurus [12] = species on record: Bos taurus; experiment: Inhibition of bovine heart mitochondrial NADH oxidase complex I/III/IV assessed as remaining activity at 1 uM by spectrophotometry relative to untreated control
Lymphocyte [13] = experiment: Inhibition of oxidative stress-induced mitochondrial membrane depolarization in diethyl maleate-treated human lymphocytes obtained from FRDA patient assessed as cells with intact mitochondrial membrane potential at 250 nM pretreated for 16 hrs using TMRM by FACS analysis (reference value: 95%); assay type: functional; design: scale not given: the % may be the effect or the level left
Lymphocyte [14] = experiment: Increase in ATP production in CoQ10-deficient lymphocytes (unknown origin) assessed as cellular ATP level at 25 uM after 48 hrs using luciferin-luciferase reaction by bioluminescence assay relative to control; assay type: functional; outline: as §4
Lymphocyte [15] = experiment: Cytoprotective activity in human lymphocytes obtained from FRDA patient assessed as viable cells at 2.5 uM after 16 hrs by trypan blue exclusion assay; assay type: functional; details: read-out: Activity; outline: as §1
Bos taurus [16] = species on record: Bos taurus; experiment: Inhibition of bovine heart mitochondrial NADH oxidase complex I/III/IV assessed as remaining activity at 5 uM by spectrophotometry relative to untreated control
Lymphocyte [17] = experiment: Inhibition of ROS generation in diethyl maleate-treated human lymphocytes obtained from FRDA patient compound pretreated at 100 to 500 nM for 16 hrs using DCFH-DA by FACS analysis; assay type: functional, cell-based; outline: as §3
Lymphocyte [18] = experiment: Cytoprotective activity in human lymphocytes obtained from Leigh's syndrome patient assessed as viable cells at 2.5 uM after 16 hrs by trypan blue exclusion assay; assay type: functional; details: read-out: Activity; outline: as §1
Lymphocyte [19] = experiment: Cytoprotective activity in human lymphocytes obtained from FRDA patient assessed as viable cells after 16 hrs by trypan blue exclusion assay; assay type: functional, cell-based; outline: as §1
Lymphocyte [20] = experiment: Increase in ATP production in CoQ10-deficient lymphocytes (unknown origin) assessed as cellular ATP level at 10 uM after 48 hrs using luciferin-luciferase reaction by bioluminescence assay relative to control; assay type: functional; outline: as §4
Lymphocyte [21] = experiment: Cytoprotective activity in human lymphocytes obtained from FRDA patient assessed as viable cells at 0.5 uM after 16 hrs by trypan blue exclusion assay; assay type: functional; details: read-out: Activity; outline: as §1
[22] = Metabolic stability in bovine liver microsomes at 25 uM after 30 mins by reverse phase HPLC analysis; assay type: ADME, Bos taurus; details: cattle, read-out: Stability; outline: as §2
Bos taurus [23] = species on record: Bos taurus; experiment: Inhibition of bovine heart mitochondrial NADH oxidase complex I/III/IV assessed as remaining activity by spectrophotometry relative to untreated control
Lymphocyte [24] = experiment: Cytoprotective activity in human lymphocytes obtained from Leigh's syndrome patient assessed as viable cells at 0.5 uM after 16 hrs by trypan blue exclusion assay; assay type: functional; details: read-out: Activity; outline: as §1

In the case of `CCCCCCCCCCCCCCCCc1nc(N(C)C)c(C)c(C)c1O`, the Activity (Lymphocyte [1]) is reported as 92%, the Activity (Bos taurus [2]) is reported as 92% and the inhibition (Lymphocyte [3]) is reported as “Dose-dependent effect”. It also gave a viability at 0.1 µM (Lymphocyte [4]) of 29%, a viability at 0.1 µM (Lymphocyte [5]) of 80% and a metabolised at 0.5 h, 25 µM [6] of 20%. The Activity (Lymphocyte [7]) was “Dose-dependent effect”, the inhibition (Lymphocyte [8]) was “Dose-dependent effect” and the inhibition (Lymphocyte [9]) was “Active”. For the same compound, the Activity (Lymphocyte [10]) was 67%, the Activity (Lymphocyte [11]) was 100% and the Activity (Bos taurus [12]) was 98%. It also gave an Activity (Lymphocyte [13]) of 84%, an Activity (Lymphocyte [14]) of 41% and a viability at 2.5 µM (Lymphocyte [15]) of 92%. For the same compound, the Activity (Bos taurus [16]) was 95%, the inhibition (Lymphocyte [17]) was “Active” and the viability at 2.5 µM (Lymphocyte [18]) was 83%. For the same compound, the Activity (Lymphocyte [19]) was “Dose-dependent effect”, the Activity (Lymphocyte [20]) was 79% and the viability at 0.5 µM (Lymphocyte [21]) was 91%. The remaining at 0.5 h, 25 µM [22] was 70%, the inhibition (Bos taurus [23]) was “Dose-dependent effect” and the viability at 0.5 µM (Lymphocyte [24]) was 78%.
